Active and inactive are the calls of the source. The rule behind the calls is not given here.
How the values were obtained:
[1] = tested on: HEK293; test: Cytotoxicity against HEK293 cells after 48 hrs by MTT assay; type: functional; conditions: Homo sapiens, HEK293, 48 h; read-out: LC50 (the source's name)
How it was run: (§1)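 Cells seeded at 10,000 per well and exposed to increasing compound concentrations for 48 h. After a PBS wash, MTT (2.5 mg/mL) was added for 6 h at 37 °C, then detergent (10% NP-40, 4 mM HCl), and absorbance was read at 570 nm. LC50 is the concentration causing 50% cell death. Values are means of three independent experiments.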

[2] = Retention time of the compound by HPLC method; type: physicochemical
[3] = tested on: Vero; test: Cytotoxicity against african green monkey Vero cells after 48 hrs by MTT assay; type: cell-based; conditions: chlorocebus sabaeus; how it was run: as §1
[4] = tested on: HEK293; test: Induction of cell cycle arrest in HEK293 cells assessed as accumulation at G1 phase at 15 uM after 48 hrs by propidium iodide staining based flow cytometry (reference value: 53.21 +/- 0.8%); type: functional, Homo sapiens
[5] = tested on: HEK293; test: Induction of cell cycle arrest in HEK293 cells assessed as accumulation at G1 phase at 5 uM after 48 hrs by propidium iodide staining based flow cytometry (reference value: 53.21 +/- 0.8%); type: functional, Homo sapiens
[6] = tested on: HEK293; test: Induction of cell cycle arrest in HEK293 cells assessed as accumulation at G2/M phase at 15 uM after 48 hrs by propidium iodide staining based flow cytometry (reference value: 2.63 +/- 0.7%); type: functional, Homo sapiens
[7] = tested on: HEK293; test: Increase in p53 expression in p53 deficient HEK293 cells at LC50 level after 48 hrs by Western blot method; type: functional, cell-based; conditions: Homo sapiens
[8] = tested on: HEK293; test: Induction of apoptosis in HEK293 cells at 20 uM after 48 hrs by propidium iodide staining based flow cytometry relative to untreated control; type: functional, Homo sapiens
[9] = tested on: HEK293; test: Induction of cell cycle arrest in HEK293 cells assessed as accumulation at G2/M phase at 20 uM after 48 hrs by propidium iodide staining based flow cytometry (reference value: 2.63 +/- 0.7%); type: functional, Homo sapiens
[10] = tested on: HEK293; test: Induction of cell cycle arrest in HEK293 cells assessed as accumulation at G2/M phase at 5 uM after 48 hrs by propidium iodide staining based flow cytometry (reference value: 2.63 +/- 0.7%); type: functional, Homo sapiens
[11] = tested on: HEK293; test: Induction of apoptosis in HEK293 cells at 5 to 20 uM after 48 hrs by DAPI staining based fluorescence microscopy; type: functional, cell-based; conditions: Homo sapiens
[12] = tested on: HEK293; test: Reduction in Bcl-xL expression in HEK293 cells at LC50 level after 48 hrs by Western blot method; type: functional, cell-based; conditions: Homo sapiens
[13] = tested on: HEK293; test: Induction of cell cycle arrest in HEK293 cells assessed as accumulation at S phase at 15 uM after 48 hrs by propidium iodide staining based flow cytometry (reference value: 19.9 +/- 0.5%); type: functional, Homo sapiens
[14] = tested on: HEK293; test: Increase in Bax expression in p53 deficient HEK293 cells at LC50 level after 48 hrs by Western blot method; type: functional, cell-based; conditions: Homo sapiens
[15] = tested on: HEK293; test: Induction of apoptosis in HEK293 cells at 10 uM after 48 hrs by propidium iodide staining based flow cytometry (reference value: 24.26 +/- 0.8%); type: functional, Homo sapiens
[16] = tested on: HEK293; test: Induction of apoptosis in HEK293 cells assessed as apoptotic nuclei formation at 10 uM after 48 hrs by DAPI staining based fluorescence microscopy; type: functional, cell-based; conditions: Homo sapiens
[17] = tested on: HEK293; test: Reduction in Bcl-xL expression in p53 deficient HEK293 cells at LC50 level after 48 hrs by Western blot method; type: functional, cell-based; conditions: Homo sapiens
[18] = tested on: HEK293; test: Induction of cell cycle arrest in HEK293 cells assessed as accumulation at G2/M phase at 10 uM after 48 hrs by propidium iodide staining based flow cytometry (reference value: 2.63 +/- 0.7%); type: functional, Homo sapiens
[19] = tested on: HEK293; test: Induction of cell cycle arrest in HEK293 cells assessed as accumulation at G1 phase at 20 uM after 48 hrs by propidium iodide staining based flow cytometry (reference value: 53.21 +/- 0.8%); type: functional, Homo sapiens
[20] = Cytotoxicity against human MCF10A cells after 48 hrs by MTT assay; type: cell-based; conditions: mcf-10a; how it was run: as §1
[21] = tested on: HEK293; test: Induction of cell cycle arrest in HEK293 cells assessed as accumulation at S phase at 10 uM after 48 hrs by propidium iodide staining based flow cytometry (reference value: 19.9 +/- 0.5%); type: functional, Homo sapiens
[22] = tested on: HEK293; test: Increase in PARP cleavage in p53 deficient HEK293 cells at LC50 level after 48 hrs by Western blot method; type: functional, cell-based; conditions: Homo sapiens
[23] = tested on: HEK293; test: Induction of apoptosis in HEK293 cells at 5 uM after 48 hrs by propidium iodide staining based flow cytometry (reference value: 24.26 +/- 0.8%); type: functional, Homo sapiens
[24] = tested on: HEK293; test: Increase in caspase-3 expression in HEK293 cells at LC50 level after 48 hrs by immunocytochemistry; type: functional, cell-based; conditions: Homo sapiens
[25] = tested on: HEK293; test: Reduction in NFkappaB expression in HEK293 cells at LC50 level after 48 hrs by Western blot method; type: functional, cell-based; conditions: Homo sapiens
[26] = tested on: HEK293; test: Increase in p53 expression in HEK293 cells at LC50 level after 48 hrs by Western blot method; type: functional, cell-based; conditions: Homo sapiens
[27] = tested on: HEK293; test: Induction of cell cycle arrest in HEK293 cells assessed as accumulation at S phase at 5 uM after 48 hrs by propidium iodide staining based flow cytometry (reference value: 19.9 +/- 0.5%); type: functional, Homo sapiens
[28] = Binding affinity to GC-28 DNA (unknown origin) minor groove by DAPI staining based spectrophotometry
How it was run: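 DAPI–DNA complex fluorescence read at 460 nm emission band; test compound added to the preformed complex and loss of fluorescence followed.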

[29] = tested on: HEK293; test: Reduction in NFkappaB expression in p53 deficient HEK293 cells at LC50 level after 48 hrs by Western blot method; type: functional, cell-based; conditions: Homo sapiens
[30] = tested on: HEK293; test: Increase in PARP cleavage in HEK293 cells at LC50 level after 48 hrs by Western blot method; type: functional, cell-based; conditions: Homo sapiens
[31] = target: T1, Nuclear factor NF-kappa-B complex (Homo sapiens) (UniProt Q00653+P19838+Q04206); test: Inhibition of NFkappaB (unknown origin) expressed in HEK293 cells assessed as reduction in transcriptional activity at 10 uM after 48 hrs by luciferase reporter gene assay; type: cell-based
How it was run: (§2)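 HEK-293 at 70% confluence transfected by calcium phosphate with NF-kB luciferase ([…]) and b-Gal ([…]) plasmids, 6–8 h, then fresh serum medium 12 h; treated 48 h, lysed, luciferase read and normalized to b-galactosidase. Three independent experiments.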

[32] = tested on: MCF7; test: Cytotoxicity against human MCF7 cells after 48 hrs by MTT assay; type: functional; conditions: MCF7, 48 h, read-out: LC50 (the source's name); how it was run: as §1
[33] = tested on: HEK293; test: Induction of cell cycle arrest in HEK293 cells assessed as accumulation at G1 phase at 10 uM after 48 hrs by propidium iodide staining based flow cytometry (reference value: 53.21 +/- 0.8%); type: functional, Homo sapiens
[34] = tested on: HEK293; test: Induction of cell cycle arrest in HEK293 cells assessed as accumulation at S phase at 20 uM after 48 hrs by propidium iodide staining based flow cytometry (reference value: 19.9 +/- 0.5%); type: functional, Homo sapiens
[35] = tested on: HEK293; test: Induction of apoptosis in HEK293 cells at 15 uM after 48 hrs by propidium iodide staining based flow cytometry (reference value: 24.26 +/- 0.8%); type: functional, Homo sapiens
[36] = target: T1, Nuclear factor NF-kappa-B complex (Homo sapiens); test: Inhibition of NFkappaB (unknown origin) expressed in HEK293 cells assessed as reduction in transcriptional activity after 48 hrs by luciferase reporter gene assay; type: cell-based; how it was run: as §2
[37] = tested on: HEK293; test: Induction of cell death in HEK293 cells at 15 to 20 uM after 48 hrs by DAPI staining based fluorescence microscopy; type: functional; conditions: Homo sapiens
[38] = tested on: HEK293; test: Induction of apoptosis in HEK293 cells at 20 uM after 48 hrs by propidium iodide staining based flow cytometry (reference value: 24.26 +/- 0.8%); type: functional, Homo sapiens
[39] = tested on: HEK293; test: Increase in Bax expression in HEK293 cells at LC50 level after 48 hrs by Western blot method; type: functional, cell-based; conditions: Homo sapiens

T1 sequence (P19838 whole entry, looked up): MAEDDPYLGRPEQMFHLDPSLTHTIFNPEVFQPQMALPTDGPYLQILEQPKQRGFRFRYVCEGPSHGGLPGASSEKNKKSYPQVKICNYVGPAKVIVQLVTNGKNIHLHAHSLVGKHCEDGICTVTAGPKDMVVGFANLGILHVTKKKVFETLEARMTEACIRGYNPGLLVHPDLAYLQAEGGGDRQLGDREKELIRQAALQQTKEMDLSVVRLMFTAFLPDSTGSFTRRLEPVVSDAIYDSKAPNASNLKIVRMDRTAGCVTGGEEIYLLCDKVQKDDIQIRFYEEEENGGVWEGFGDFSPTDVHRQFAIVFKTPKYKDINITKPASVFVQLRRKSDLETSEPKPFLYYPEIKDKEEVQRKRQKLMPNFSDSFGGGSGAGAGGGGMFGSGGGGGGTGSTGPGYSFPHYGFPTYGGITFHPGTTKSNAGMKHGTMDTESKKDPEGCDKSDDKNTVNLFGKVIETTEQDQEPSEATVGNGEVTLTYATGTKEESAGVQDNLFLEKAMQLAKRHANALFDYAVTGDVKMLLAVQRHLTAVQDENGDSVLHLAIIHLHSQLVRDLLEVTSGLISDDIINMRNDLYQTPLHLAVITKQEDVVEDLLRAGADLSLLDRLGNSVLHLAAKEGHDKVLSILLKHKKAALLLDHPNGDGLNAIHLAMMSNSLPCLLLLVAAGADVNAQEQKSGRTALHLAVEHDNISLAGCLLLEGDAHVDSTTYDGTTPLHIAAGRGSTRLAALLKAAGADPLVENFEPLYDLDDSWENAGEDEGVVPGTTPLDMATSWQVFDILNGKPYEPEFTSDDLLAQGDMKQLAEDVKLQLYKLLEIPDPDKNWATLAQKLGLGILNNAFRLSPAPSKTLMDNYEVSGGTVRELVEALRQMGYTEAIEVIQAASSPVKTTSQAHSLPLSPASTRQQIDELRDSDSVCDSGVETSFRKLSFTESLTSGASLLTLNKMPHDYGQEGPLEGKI
T1 sequence (Q00653 whole entry, looked up): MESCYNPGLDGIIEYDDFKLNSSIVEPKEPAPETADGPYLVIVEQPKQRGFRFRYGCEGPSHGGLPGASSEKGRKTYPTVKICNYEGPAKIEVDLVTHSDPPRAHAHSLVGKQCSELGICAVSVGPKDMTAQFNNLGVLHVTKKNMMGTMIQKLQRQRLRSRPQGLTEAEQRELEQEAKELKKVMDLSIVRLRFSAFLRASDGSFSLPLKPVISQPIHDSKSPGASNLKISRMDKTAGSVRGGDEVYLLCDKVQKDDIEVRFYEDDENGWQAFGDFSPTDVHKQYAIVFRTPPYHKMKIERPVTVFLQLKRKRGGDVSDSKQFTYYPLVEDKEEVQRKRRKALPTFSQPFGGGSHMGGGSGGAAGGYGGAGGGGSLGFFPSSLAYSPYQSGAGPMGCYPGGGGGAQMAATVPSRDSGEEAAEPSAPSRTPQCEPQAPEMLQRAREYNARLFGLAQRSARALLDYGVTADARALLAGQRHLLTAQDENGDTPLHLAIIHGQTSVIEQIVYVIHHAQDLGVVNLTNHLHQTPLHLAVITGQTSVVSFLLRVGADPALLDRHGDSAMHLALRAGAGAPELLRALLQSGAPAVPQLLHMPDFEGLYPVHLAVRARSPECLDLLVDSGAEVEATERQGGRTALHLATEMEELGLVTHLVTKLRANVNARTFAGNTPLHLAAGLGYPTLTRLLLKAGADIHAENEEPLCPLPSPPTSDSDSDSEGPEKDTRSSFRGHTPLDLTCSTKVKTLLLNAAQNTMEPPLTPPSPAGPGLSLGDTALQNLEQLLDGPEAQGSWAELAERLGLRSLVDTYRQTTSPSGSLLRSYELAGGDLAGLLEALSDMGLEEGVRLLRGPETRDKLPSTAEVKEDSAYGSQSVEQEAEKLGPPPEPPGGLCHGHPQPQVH
T1 sequence (Q04206 whole entry, looked up): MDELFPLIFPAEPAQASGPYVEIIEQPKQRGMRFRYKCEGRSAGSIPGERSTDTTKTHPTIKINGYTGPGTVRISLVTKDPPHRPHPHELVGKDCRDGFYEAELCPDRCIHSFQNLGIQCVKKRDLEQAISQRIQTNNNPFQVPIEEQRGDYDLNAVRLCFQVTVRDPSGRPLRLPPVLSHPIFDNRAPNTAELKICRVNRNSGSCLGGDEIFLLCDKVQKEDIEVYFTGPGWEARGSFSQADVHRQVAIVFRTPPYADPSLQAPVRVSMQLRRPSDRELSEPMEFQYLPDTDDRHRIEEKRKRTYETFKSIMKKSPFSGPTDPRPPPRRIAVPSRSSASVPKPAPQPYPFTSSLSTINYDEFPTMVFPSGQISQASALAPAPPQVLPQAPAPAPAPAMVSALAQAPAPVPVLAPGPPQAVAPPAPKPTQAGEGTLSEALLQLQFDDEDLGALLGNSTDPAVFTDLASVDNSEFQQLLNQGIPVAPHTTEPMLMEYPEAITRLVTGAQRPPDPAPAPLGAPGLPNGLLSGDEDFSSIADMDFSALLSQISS

## C[C@]1(CO)[C@H]2CC[C@@]3(CO3)[C@@H](C/C=C3/C(=O)OC[C@H]3OC(=O)CCl)[C@]2(C)CC[C@H]1O
[1]
  CC50: 31 µM
[2]
  Retention_time: 37.1 min
[3]
  LC50: 37 µM

## C[C@]1(CO)[C@H]2CC[C@@]3(CO3)[C@@H](C/C=C3/C(=O)OC[C@H]3OC(=O)CI)[C@]2(C)CC[C@H]1O
[4]
  Activity: 14.98%
[5]
  Activity: 25.38%
[6]
  Activity: 1.31%
[7]
  Activity: inactive
[8]
  fold change (FC): >6
[9]
  Activity: 0.52%
[10]
  Activity: 2.7%
[11]
  Activity: Dose-dependent effect
[12]
  Activity: Active
[13]
  Activity: 4.63%
[14]
  Activity: inactive
[15]
  Activity: 77.99%
[16]
  Activity: Active
[17]
  Activity: inactive
[18]
  Activity: 1.41%
[19]
  Activity: 5.37%
[20]
  LC50: > 40 µM
[21]
  Activity: 4.98%
[22]
  Activity: inactive
[23]
  Activity: 62.05%
[24]
  Activity: Active
[25]
  Activity: Active
[26]
  Activity: Active
[27]
  Activity: 9.87%
[28]
  Activity: Active
[29]
  Activity: inactive
[1]
  CC50: 12 µM
[30]
  Activity: Active
[31]
  fold change (FC): 5
[32]
  CC50: 7 µM
[2]
  Retention_time: 31.4 min
[33]
  Activity: 15.61%
[34]
  Activity: 1.18%
[35]
  Activity: 79.55%
[3]
  LC50: 30 µM
[36]
  inhibition: Dose-dependent effect
[37]
  Activity: Active
[38]
  Activity: 92.93%
[39]
  Activity: Active

## C=C1CC[C@@H]2[C@]3(C)COC(C)(C)O[C@@H]3CC[C@@]2(C)[C@@H]1C/C=C1/C(=O)OC[C@H]1OC(=O)CCl
[1]
  CC50: 19 µM
[3]
  LC50: 42 µM

## COc1cc([C@@H]2c3cc4c(cc3[C@@H](O[C@@H]3O[C@@H]5CO[C@@H](C)O[C@H]5[C@H](O)[C@H]3O)[C@H]3COC(=O)[C@H]23)OCO4)cc(OC)c1O [ETOPOSIDE]
[1]
  CC50: 18 µM
[3]
  LC50: 28 µM

## C=C1CC[C@@H]2[C@]3(C)COC(C)(C)O[C@@H]3CC[C@@]2(C)[C@@H]1C/C=C1/C(=O)OC[C@H]1OC(=O)CBr
[1]
  CC50: 17 µM
[3]
  LC50: 36 µM

## C=C1CC[C@@H]2[C@]3(C)COC(C)(C)O[C@@H]3CC[C@@]2(C)[C@@H]1C/C=C1/C(=O)OC[C@H]1OC(=O)CI
[1]
  CC50: 20 µM
[3]
  LC50: 48 µM

## C=C1CC[C@@H]2[C@](C)(CO)[C@H](O)CC[C@@]2(C)[C@@H]1C/C=C1/C(=O)OC[C@H]1O [ANDROGRAPHOLIDE]
[7]
  Activity: inactive
[12]
  Activity: Active
[14]
  Activity: inactive
[17]
  Activity: inactive
[20]
  LC50: > 40 µM
[22]
  Activity: inactive
[24]
  Activity: Active
[25]
  Activity: Active
[26]
  Activity: Active
[29]
  Activity: inactive
[1]
  CC50: 25 µM
[30]
  Activity: Active
[32]
  CC50: 16 µM
[3]
  LC50: < 40 µM
[39]
  Activity: Active

## C[C@]1(CO)[C@H]2CC[C@]3(CO3)[C@@H](C/C=C3/C(=O)OC[C@H]3OC(=O)CI)[C@]2(C)CC[C@H]1O
[1]
  CC50: 25 µM
[2]
  Retention_time: 30.2 min
[3]
  LC50: 42 µM

## C=C1CC[C@@H]2[C@](C)(CO)[C@H](O)CC[C@@]2(C)[C@@H]1C/C=C1/C(=O)OC[C@H]1OC(=O)CCl
[1]
  CC50: 20 µM
[2]
  Retention_time: 23.2 min
[3]
  LC50: 25 µM

## C[C@]1(CO)[C@H]2CC[C@@]3(CO3)[C@@H](C/C=C3/C(=O)OC[C@H]3OC(=O)CBr)[C@]2(C)CC[C@H]1O
[1]
  CC50: 16 µM
[2]
  Retention_time: 27.8 min
[3]
  LC50: 29 µM

## C[C@]1(CO)[C@H]2CC[C@]3(CO3)[C@@H](C/C=C3/C(=O)OC[C@H]3OC(=O)CCl)[C@]2(C)CC[C@H]1O
[1]
  CC50: 18 µM
[2]
  Retention_time: 36.5 min
[3]
  LC50: 43 µM

## C[C@]1(CO)[C@H]2CC[C@]3(CO3)[C@@H](C/C=C3/C(=O)OC[C@H]3OC(=O)CBr)[C@]2(C)CC[C@H]1O
[1]
  CC50: 24 µM
[2]
  Retention_time: 27.2 min
[3]
  LC50: 32 µM

## O=c1[nH]cc(F)c(=O)[nH]1 [FLUOROURACIL]
[1]
  CC50: 25 µM

Reference: ChEMBL document CHEMBL3352171, “Synthesis and biological evaluation of andrographolide analogues as anti-cancer agents” (Eur J Med Chem, 2014)
